Screening data from PubChem BioAssay.
Shown are actives, neighbours in structure and some others; about 2.1% of the full set was active somewhere.
ARNT-TACC3 inh: disruptors of ARNT/TACC3 protein interaction, primary screen, biochemical, AlphaScreen, single concentration | inhibition, % at 9.99 µM | AID 623870, 2012 | Transforming acidic coiled-coil-containing protein 3 (Homo sapiens), Q9Y6A5 | AlphaScreen His-ARNT PAS-B/GST-TACC3 binding, luminescence; TACC3 fragment carries E629A point mutation | 0.66% of 390,000 active;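 active = mean inhibition of replicates at least 50% and at least half of replicates each reaching 50%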;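 note: 0% = complete ARNT plus TACC3 wells and 100% = ARNT alone without TACC3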
SR-BI DiI-HDL act: activators of SR-BI mediated DiI-HDL uptake, primary screen, ldlA[mSR-BI] CHO cells, DiI fluorescence; AID 504775, 2011; activation, % at 12.5 µM; 0.096% of 320,000 active; 3 h; 100 = double the neutral-control signal;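 active = mean replicate activation of at least 60% and every replicate at or above 60%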;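 note: 0% = median plate neutral-control signal and 100% = twice that signal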
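Material: SR-BI-overexpressing, LDLR-lacking CHO cells | Dosing: Single compound concentration, delivered by pin transfer | Probe or stimulus: Labelled HDL, 10 µg/mL | Signal: Bottom-read cell fluorescence after medium removal, ex 550/em 595 nm | Schedule: 3 h, 37 °C | Evaluation: HDL uptake via cellular fluorescence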
miR122 inh: miR-122 Renilla sensor signal increase in Huh7, primary screen, miR-122 inhibitor project, cell-based, single point, plate reader; Huh7 miR-122 Renilla luciferase sensor, 48 h; neutral wells = 0, positive control = 100; activation (reporter increase), % at 12.5 µM; 0.3% of 340,000 active;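 active = mean replicate activation score at least 90 and every replicate individually at or above 90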;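 note: higher luciferase means less miR-122 activity so hits act as miR-122 inhibitors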
CAL PDZ FP-1: CAL PDZ peptide-binding inhibitors, primary screen, biochemical, fluorescence polarization, Cer-tagged CAL PDZ, HTS; Golgi-associated PDZ and coiled-coil motif-containing protein (Homo sapiens), Q9HD26; purified CAL PDZ, TMR-peptide fluorescence polarization, 1 h; inhibition, % at 20 µM; 0.02% of 330,000 active;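 active = highest replicate inhibition of at least 40%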;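 note: plate controls were DMSO neutral control wells for no effect and unlabeled competitor peptide control wells for full effect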
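Control set: unlabelled peptide and DMSO controls / Material: purified CerCALP PDZ construct / Timing: 1 h incubation at room temperature before polarization reading / Doses: 20 µM, one dose / Detection: fluorescence polarization (mP)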
SR-BI HDL uptake: inhibitors of SR-BI mediated HDL lipid uptake, primary screen, ldlA[mSR-BI] cells, fluorescence, single point; ldlA[mSR-BI] CHO cells, DiI-HDL uptake fluorescence, 3 h; inhibition, % at 12.5 µM; 0.96% of 320,000 active; AID 488896, 2010;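 active = mean replicate inhibition of at least 70% and a set share of replicates each scoring 70 or more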;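 note: 0% = median of neutral control wells and 100% = median of positive control wells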
Target sequence (Q61009 whole entry, looked up): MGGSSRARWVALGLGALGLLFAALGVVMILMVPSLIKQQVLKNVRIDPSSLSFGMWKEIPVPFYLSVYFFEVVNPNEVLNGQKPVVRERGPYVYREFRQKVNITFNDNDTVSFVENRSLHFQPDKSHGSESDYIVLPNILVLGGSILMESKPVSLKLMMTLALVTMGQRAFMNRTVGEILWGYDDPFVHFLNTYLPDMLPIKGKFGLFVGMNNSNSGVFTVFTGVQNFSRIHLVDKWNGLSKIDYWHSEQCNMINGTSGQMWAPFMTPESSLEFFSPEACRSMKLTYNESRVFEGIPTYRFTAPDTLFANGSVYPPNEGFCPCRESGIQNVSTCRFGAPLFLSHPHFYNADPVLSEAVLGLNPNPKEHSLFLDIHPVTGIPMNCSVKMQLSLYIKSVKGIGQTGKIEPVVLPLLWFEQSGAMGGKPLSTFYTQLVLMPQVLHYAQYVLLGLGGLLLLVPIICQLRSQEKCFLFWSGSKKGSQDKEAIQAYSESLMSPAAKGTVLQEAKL
CAL PDZ FP-2: untagged CAL PDZ binding inhibitors, primary screen, biochemical, fluorescence polarization, HTS. Golgi-associated PDZ and coiled-coil motif-containing protein (Homo sapiens), Q9HD26. purified CAL PDZ, TMR-peptide fluorescence polarization, 1 h. inhibition, % at 24.9 µM. 0.92% of 300,000 active;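 active = mean inhibition of at least 30% with at least half of replicates also reaching 30%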;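 note: 0% = DMSO neutral control and 100% = excess unlabeled competitor peptide PRC23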
The depositor's hits bear a star; . = no result given; [ ] = another dose, or the depositor's remark.

SMILES | ARNT-TACC3 inh | SR-BI DiI-HDL act | miR122 inh | CAL PDZ FP-1 | SR-BI HDL uptake | CAL PDZ FP-2
O=C(N/N=C/c1c(O)ccc2ccccc12)c1ccc[n+](CCO)c1 | 64* | -37 | . | -3 | 37 | 0
O=C(Nc1ccnn1C1CCN(CC2CC=CCC2)CC1)c1ccccc1Cl (stereo not drawn) | 2 | 15 | 3 | 1 | -15 | 51*
C[C@@H]1CCCCO[C@H](CN(C)C(=O)Nc2cccc3ccccc23)[C@H](C)CN([C@@H](C)CO)C(=O)c2cc(NS(=O)(=O)c3ccc(Cl)cc3)ccc2O1 | 8 | . | -9[16.7 µM] | . | . | .
COCC(C)N1CCC(Oc2cccc(C(=O)NCCc3ccccc3)c2)CC1 (stereo not drawn) | 5 | -5 | . | 0 | 5 | 49*
CC(C)=NNc1ncnc2nc[nH]c12 | 72* | 14 | -2 | -1 | -14 | -3
O=C(N/N=C/c1ccc(Cl)s1)C(O)c1ccccc1 (stereo not drawn) | 0 | 1 | 123* | 0 | -1 | .
COc1ccc(-c2cc3c(=O)n(CC(=O)NCc4ccc(C)cc4)ncn3n2)cc1 | -2 | 5 | -11 | 1 | -5 | 12
CCCCc1ccc(N=N/C(C(=O)Nc2ccccc2OC)=C(/C)O)cc1 | -17 | -17 | -4 | 0 | 17 | 0
CCCC(=O)Nc1ccc2c(c1)C(=O)N(C)C[C@@H](OC)[C@H](C)CN(CCc1ccccc1)[C@@H](C)CO2 | 0 | . | -8[16.7 µM] | . | . | .
C[C@H](CO)N1C[C@H](C)[C@H](CN(C)Cc2ccc(C(=O)Nc3ccccc3N)cc2)Oc2c(NC(=O)c3ccc(-c4nccs4)cc3)cccc2C1=O | 13 | . | 8[16.7 µM] | . | . | .
O=C(O)c1ccc(S(=O)(=O)c2ccc3c(c2)C(=O)N(NC(=O)c2ccc(O)cc2)C3=O)cc1 | -5 | 14 | 6 | 0 | -14 | -1
O=C(Nc1nc2ccccc2[nH]1)c1cccc([N+](=O)[O-])c1 | 1 | -43 | . | 1 | 43 | 5
COc1ccc(NS(=O)(=O)c2ccc(N3CCOCC3)c(NC(=O)c3ccc(F)cc3)c2)cc1 | -3 | -25 | 179* | -2 | 25 | .
C/C(=N\NC(N)=S)C1C2C3CC4C5CC(C42)C1C53 (stereo not drawn) | 15 | -83 | -14 | 0 | 83* | 27
CC1(C)CC(NC(=O)c2ccc(Cl)c(S(=O)(=O)N(Cc3ccccc3)c3ccccc3)c2)CC(C)(C)N1 | . | 97* | -14 | -4 | -97 | -9
CC(=O)OC[C@H]1O[C@@H](Sc2cccc3cccnc23)[C@H](OC(C)=O)[C@@H](OC(C)=O)[C@H]1OC(C)=O | 64* | 4 | -7 | 0 | -4 | 1
CCOc1ccc(S(=O)(=O)NCc2ccc(C)cc2)c2cccnc12 | -3 | -7 | 11 | 0 | 7 | 1
Cc1nnc(NC(=O)c2ccc(S(=O)(=O)N3CC(C)OC(C)C3)cc2)o1 (stereo not drawn) | 64* | 17 | -1 | 0 | -17 | -3
C[C@H]1CN([C@@H](C)CO)C(=O)c2cccc(NC(=O)C3CC3)c2O[C@H]1CN(C)C(=O)Nc1ccccc1 | -16 | . | -9[16.7 µM] | . | . | .
COc1ccc(-c2cc(C(=O)Nc3nc4ccccc4s3)c3ccccc3n2)cc1OC | -9 | -75 | -3 | -2 | 75* | -3
COCC(=O)N(C)C[C@@H]1Oc2cc(C3=CCCC3)ccc2S(=O)(=O)N([C@H](C)CO)C[C@@H]1C | -2 | . | . | . | . | .
C[C@H]1CN([C@@H](C)CO)C(=O)c2cc(C#CC3(O)CCCC3)cnc2O[C@H]1CN(C)C(=O)C1CCOCC1 | -3 | . | -1[16.7 µM] | . | . | .
O=c1cccc2c1c1cc[nH]c3ccc(=O)n2c31 | 12 | 43 | -6 | -1 | -43 | 49*
O=C(C[C@@H]1CC[C@@H]2[C@H](COC[C@@H](O)CN2C(=O)Nc2ccc(C(F)(F)F)cc2)O1)NC1Cc2ccccc2C1 | 0 | . | -6[16.7 µM] | . | . | .
CCOc1ccccc1NC(=O)c1ccccc1-c1ccccc1 | -17 | -26 | 3 | 0 | 26 | 2
SMILES | ARNT-TACC3 inh | SR-BI DiI-HDL act | miR122 inh | CAL PDZ FP-1 | SR-BI HDL uptake | CAL PDZ FP-2
CCC(=O)N1C[C@@H](C)[C@H](OC)CN(C)C(=O)c2cc(NC(=O)c3cc(C)on3)ccc2OC[C@H]1C | . | . | -12[16.7 µM] | . | . | .
CCC(=O)N(C)C[C@H]1Oc2cc(C#CCN(C)C)ccc2S(=O)(=O)N([C@@H](C)CO)C[C@@H]1C | -5 | . | 2[16.7 µM] | . | . | .
O=C(c1cc(-c2ccccc2)on1)N1CCCC1 | -5 | -10 | -2 | -1 | 10 | -1
Cc1nn(-c2ccccc2)c(C)c1/C=N/NC(=O)c1cc(-c2cccs2)[nH]n1 | 6 | -80 | . | -4 | 80* | -5
O=C(NCC[C@@H]1CC[C@H](NC(=O)C2CCCC2)[C@@H](CO)O1)c1ccc(F)cc1 | -3 | . | 22[16.7 µM] | . | . | .
Cc1noc(C)c1S(=O)(=O)Nc1ccc2c(c1)C(=O)N([C@@H](C)CO)C[C@@H](C)[C@@H](CN(C)CC1CCCCC1)OCCCC[C@H](C)O2 | 1 | . | -1[16.7 µM] | . | . | .
Cc1noc(C)c1CCC(=O)NC1CCCN(Cc2ccc(Cl)cc2)C1 (stereo not drawn) | 46* | 6 | 0 | 1 | -6 | 5
O=C(CCCSc1nnnn1-c1cccc2ccccc12)c1ccc(F)cc1 | -6 | -9 | -12 | . | 9 | 46*
COc1ccc(C(=O)NNC2=C(C(=O)C(F)(F)F)CCC2)cc1 | 10 | -95 | -9 | -2 | 95* | .
Nc1nc(-c2ccccc2)c(-c2ccc([N+](=O)[O-])cc2)s1 | -3 | -18 | -2 | 1 | 18 | 3
COc1ccc(/C=C/C(=O)OCC(=O)Nc2ccc(Cl)c(S(=O)(=O)N(C)C)c2)cc1OC | -2 | -50 | . | -2 | 50 | .
CCN1CCN(c2ncc3c(n2)CC(c2cc(OC)c(OC)c(OC)c2)CC3=O)CC1 (stereo not drawn) | 4 | 1 | -2 | -1 | -1 | 50*
C=C(C)CCOC(=O)C(CC(=O)O)NCc1ccco1 (stereo not drawn) | -4 | . | -1 | 4 | . | 49*
OCCCNC(=S)Nc1ccc2nc(-c3ccccn3)c(-c3ccccn3)nc2c1 | 60* | 3 | -6 | -2 | -3 | 0
CC1CCCCC1NC(=O)C1CCN(C(=O)NC2CCCCC2)CC1 (stereo not drawn) | -4 | 3 | 3 | -3 | -3 | 0
C[C@@H]1CN([C@@H](C)CO)C(=O)c2cc(NS(C)(=O)=O)ccc2O[C@@H](C)CCCCO[C@H]1CN(C)S(=O)(=O)c1ccc(F)cc1 | -3 | . | 12[16.7 µM] | . | . | .
O=C(CCCn1c(=O)[nH]c2cc(Cl)ccc2c1=O)NC1CCCCCCC1 | -5 | 33 | -1 | 0 | -33 | 53*
CCOC(=O)C1=C(C)C/C(=N\NC(=O)c2ccccc2O)CC1 | 33 | -11 | . | -1 | 11 | 86*
C[C@H](CO)N1C[C@H](C)[C@H](CN(C)CC2CC2)Oc2cc(-c3cccc(F)c3)ccc2S1(=O)=O | 8 | . | -13[16.7 µM] | . | . | .
